From ChEMBL document CHEMBL1153830, “Treatment of a clinically relevant plant-pathogenic fungus with an agricultural azole causes cross-resistance to medical azoles and potentiates caspofungin efficacy” (2007)
Values after ≈ are worked out from the molar mass of the structure shown. Active and inactive are the calls of the source. No cut-off for these calls is given here.

Key:
[1] = test system: Colletotrichum graminicola; assay: Fungicidal activity against tebuconazole-adapted wild type Colletotrichum graminicola CgM2 assessed as metabolically inactive hyphae at 0.025 ug/ml after 3 days by FUN1 staining-based fluorescence microscopy; assay type: functional, organism-based
Procedure, shortened: (§1)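 Mycelia were grown 3 days in liquid complete medium with drug at 0–5 μg/ml. Staining used 50 μM FUN-1 in 2% glucose and 10 mM HEPES (pH 7.2), 1 h at 27°C. Viability was scored by epifluorescence microscopy with a GFP-LP filter. Negative controls were killed with 70% ethanol for 30 min before staining.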

[2] = test system: Colletotrichum graminicola; assay: Fungicidal activity against tebuconazole-adapted wild type Colletotrichum graminicola CgM2 assessed as cell wall rigidity deffect-related increase in apical cell diameter at 0.025 ug/ml after 3 days by differential interference contrast microscopy; assay type: functional, organism-based
Procedure, shortened: (§2)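 Mycelia were grown 3 days in liquid complete medium with caspofungin at 0–5 μg/ml. Cell wall rigidity and hyphal swelling were judged by Nomarski (DIC) light microscopy.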

[3] = test system: Colletotrichum graminicola; assay: Fungicidal activity against tebuconazole-adapted wild type Colletotrichum graminicola CgM2 assessed as cell death at 0.25 ug/ml after 3 days by FUN1 staining-based fluorescence microscopy; assay type: functional, organism-based; procedure, shortened: as §1
[4] = test system: Colletotrichum graminicola; assay: Fungicidal activity against tebuconazole-adapted wild type Colletotrichum graminicola CgM2 assessed as cell wall rigidity deffect-related cell wall swelling at 0.25 ug/ml after 3 days by differential interference contrast microscopy; assay type: functional, organism-based; procedure, shortened: as §2
[5] = test system: Colletotrichum graminicola; assay: Fungicidal activity against tebuconazole-adapted wild type Colletotrichum graminicola CgM2 assessed as increase in metabolically inactive hyphal count at 2.5 ug/ml after 3 days by FUN1 staining-based fluorescence microscopy; assay type: functional, organism-based; procedure, shortened: as §1
[6] = test system: Colletotrichum graminicola; assay: Fungicidal activity against tebuconazole-adapted wild type Colletotrichum graminicola CgM2 assessed as deffects in cell wall rigidity at 2.5 ug/ml after 3 days by differential interference contrast microscopy; assay type: functional, organism-based; procedure, shortened: as §2
[7] = test system: Colletotrichum graminicola; assay: Fungicidal activity against tebuconazole-nonadapted wild type Colletotrichum graminicola CgM2 infected in excised human skin assessed as inhibition of invasive colonized hyphal growth at epidermis at ED50 after 4 days by Uvitex-2B staining-based fluorescence microscopy; assay type: functional, organism-based
Procedure, shortened: (§3)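 Excised human skin from reduction mammoplasty, all pieces from one donor, cut to 20 mm discs. Each disc got 15–20 prick wounds and 100 μl of 10^6 conidia/ml. Discs sat in a Franz diffusion cell at 32°C over isotonic NaCl for up to 4 days. Drug was applied at ED50, ED90 or 2× ED90, three pieces per condition. Biopsies were cryosectioned and Uvitex 2B-stained; hyphal area per section was measured by fluorescence.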

[8] = test system: Colletotrichum graminicola; assay: Fungicidal activity against tebuconazole-nonadapted wild type Colletotrichum graminicola CgM2 infected in excised human skin assessed as inhibition of invasive colonized hyphal growth at epidermis at ED90 after 4 days by Uvitex-2B staining-based fluorescence microscopy; assay type: functional, organism-based; procedure, shortened: as §3
[9] = test system: Colletotrichum graminicola; assay: Fungicidal activity against tebuconazole-nonadapted wild type Colletotrichum graminicola CgM2 assessed as inhibition of radial growth rate at 23 degC in darkness; assay type: functional
Procedure, shortened: (§4)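 Radial growth on solid complete medium, 23°C, darkness. Colony diameters were read at 3 and 6 days after inoculation and compared with drug-free control plates. Azoles and picoxystrobin were dissolved in 12% (wt/vol) Cremophor EL and tested at 0–2.5 μg/ml. Caspofungin, amphotericin B and nystatin were dissolved in water and tested from 0.00025 μg/ml; caspofungin plates used sucrose (10 mg/ml) in place of glucose.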

[10] = test system: Colletotrichum graminicola; assay: Fungicidal activity against tebuconazole-adapted wild type Colletotrichum graminicola CgM2 assessed as inhibition of radial growth rate at 23 degC in darkness; assay type: functional; procedure, shortened: as §4
[11] = test system: Colletotrichum graminicola; assay: Fungicidal activity against tebuconazole-nonadapted wild type Colletotrichum graminicola CgM2 assessed as metabolically inactive hyphae at 0.025 ug/ml after 3 days by FUN1 staining-based fluorescence microscopy; assay type: functional, organism-based; procedure, shortened: as §1
[12] = test system: Colletotrichum graminicola; assay: Fungicidal activity against tebuconazole-nonadapted wild type Colletotrichum graminicola CgM2 assessed as deffects in cell wall rigidity at 0.025 ug/ml after 3 days by differential interference contrast microscopy; assay type: functional, organism-based; procedure, shortened: as §2
[13] = test system: Colletotrichum graminicola; assay: Fungicidal activity against tebuconazole-nonadapted wild type Colletotrichum graminicola CgM2 assessed as metabolically inactive hyphae at 0.25 ug/ml after 3 days by FUN1 staining-based fluorescence microscopy; assay type: functional, organism-based; procedure, shortened: as §1
[14] = test system: Colletotrichum graminicola; assay: Fungicidal activity against tebuconazole-nonadapted wild type Colletotrichum graminicola CgM2 assessed as deffects in cell wall rigidity at 0.25 ug/ml after 3 days by differential interference contrast microscopy; assay type: functional, organism-based; procedure, shortened: as §2
[15] = test system: Colletotrichum graminicola; assay: Fungicidal activity against tebuconazole-nonadapted wild type Colletotrichum graminicola CgM2 assessed as deffects in cell wall rigidity at hyphal apex at 0.25 ug/ml after 3 days by differential interference contrast microscopy; assay type: functional, organism-based; procedure, shortened: as §2
[16] = test system: Colletotrichum graminicola; assay: Fungicidal activity against tebuconazole-nonadapted wild type Colletotrichum graminicola CgM2 assessed as cell death at 2.5 ug/ml after 3 days by FUN1 staining-based fluorescence microscopy; assay type: functional, organism-based; procedure, shortened: as §1
[17] = test system: Colletotrichum graminicola; assay: Fungicidal activity against tebuconazole-nonadapted wild type Colletotrichum graminicola CgM2 assessed as deffects in cell wall rigidity at 2.5 ug/ml after 3 days by differential interference contrast microscopy; assay type: functional, organism-based; procedure, shortened: as §2
[18] = test system: Colletotrichum graminicola; assay: Fungicidal activity against tebuconazole-nonadapted wild type Colletotrichum graminicola CgM2 infected in excised human skin assessed as inhibition of invasive colonized hyphal growth at epidermis at twofold ED90 after 4 days by Uvitex-2B staining-based fluorescence microscopy; assay type: functional, organism-based; procedure, shortened: as §3
[19] = test system: Colletotrichum graminicola; assay: Fungicidal activity against tebuconazole-nonadapted wild type Colletotrichum graminicola CgM2 infected in excised human skin assessed as inhibition of invasive colonized hyphal growth at dermis at ED50 after 4 days by Uvitex-2B staining-based fluorescence microscopy; assay type: functional, organism-based; procedure, shortened: as §3
[20] = test system: Colletotrichum graminicola; assay: Fungicidal activity against tebuconazole-nonadapted wild type Colletotrichum graminicola CgM2 infected in excised human skin assessed as inhibition of invasive colonized hyphal growth at dermis at ED90 after 4 days by Uvitex-2B staining-based fluorescence microscopy; assay type: functional, organism-based; procedure, shortened: as §3
[21] = test system: Colletotrichum graminicola; assay: Fungicidal activity against tebuconazole-adapted wild type Colletotrichum graminicola CgM2 infected in excised human skin assessed as inhibition of invasive colonized hyphal growth at epidermis at ED90 after 4 days by Uvitex-2B staining-based fluorescence microscopy; assay type: functional, organism-based; procedure, shortened: as §3
[22] = test system: Colletotrichum graminicola; assay: Fungicidal activity against tebuconazole-adapted wild type Colletotrichum graminicola CgM2 infected in excised human skin assessed as inhibition of invasive colonized hyphal growth at dermis at ED90 after 4 days by Uvitex-2B staining-based fluorescence microscopy; assay type: functional, organism-based; procedure, shortened: as §3
[23] = test system: Colletotrichum graminicola; assay: Fungicidal activity against tebuconazole-adapted wild type Colletotrichum graminicola CgM2 infected in excised human skin assessed as inhibition of invasive colonized hyphal growth at hypodermis at ED90 after 4 days by Uvitex-2B staining-based fluorescence microscopy; assay type: functional, organism-based; procedure, shortened: as §3
[24] = Colletotrichum graminicola, CgM2, read-out: ED50 (the source's name)

## CC[C@H](C)C[C@H](C)CCCCCCCCC(=O)N[C@H]1C[C@@H](O)[C@@H](NCCN)NC(=O)[C@@H]2[C@@H](O)CCN2C(=O)[C@H]([C@H](O)CCN)NC(=O)[C@H]([C@H](O)[C@@H](O)c2ccc(O)cc2)NC(=O)[C@@H]2C[C@@H](O)CN2C(=O)[C@H]([C@@H](C)O)NC1=O [CASPOFUNGIN]
[1]
  Activity: Active
[2]
  Activity: Active
[3]
  Activity: Active
[4]
  Activity: Active
[5]
  Activity: Active
[6]
  Activity: inactive
[7]
  Activity: inactive
[8]
  Activity: inactive
[9]
  ED90: 1.281 µg/mL (≈ 1.17 µM)
[9]; [24]
  EC50: 0.032 µg/mL (≈ 0.0293 µM)
[10]
  ED90: 0.77 µg/mL (≈ 0.704 µM)
[10]; [24]
  EC50: 0.006 µg/mL (≈ 0.00549 µM)
[11]
  Activity: inactive
[12]
  Activity: inactive
[13]
  Activity: Active
[14]
  Activity: Active
[15]
  Activity: Active
[16]
  Activity: Active
[17]
  Activity: Active
[18]
  Activity: inactive
[19]
  Activity: inactive
[20]
  Activity: inactive
[21]
  Activity: Active
[22]
  Activity: Active
[23]
  Activity: Active
